Data reported in ChEMBL document CHEMBL2176965, “Synthesis and biological investigations of nitric oxide releasing nateglinide and meglitinide type II antidiabetic prodrugs: in-vivo antihyperglycemic activities and blood pressure lowering studies” (J Med Chem, 2012).
Active and inactive are the calls of the source. No cut-off for these calls is given here.

Columns and labels:
[1] = Induction of NO release in PBS buffer at pH 7.4 incubated for 24 hrs; format: physicochemical; set-up: concentration or dose not given beside the values; conditions: pH 7.4, 24 h
How it was run: (§1)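 Compound (2.4 mL of 5.0 × 10−2 mM) incubated at 37 °C in phosphate buffer pH 7.4 for 1, 4, 6 or 24 h. Released NO quantified indirectly as nitrite by Griess reaction and expressed as % NO released.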

Rattus norvegicus [2] = experiment: Induction of hyperglycemia in streptozotocin-induced diabetic Sprague-Dawley rat assessed as increase in blood glucose level at 63.01 umol/kg, po after 24 hrs relative to control; format: organism-based; conditions: in vivo
How it was run: (§2)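 Male Sprague−Dawley rats (300−350 g) made diabetic with streptozotocin 65 mg/kg ip in citrate buffer pH 4.5, nonfasting. Animals with blood glucose 20−30 mmol/L at 48 h were selected, n = 4 per group. Oral dose 63.01 μmol/kg in water with 1% methyl cellulose; vehicle controls. Tail-vein glucose read by glucometer at 1, 3, 6, 24 h; change expressed as % of the 0 h level.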

Rattus norvegicus [3] = experiment: Antihyperglycemic activity in streptozotocin-induced diabetic Sprague-Dawley rat assessed as reduction in blood glucose level at 63.01 umol/kg, po after 1 hr relative to control; format: functional; set-up: scale not given: the % may be the effect or the level left; how it was run: as §2
Rattus norvegicus [4] = experiment: Induction of hyperglycemia in streptozotocin-induced diabetic Sprague-Dawley rat assessed as increase in blood glucose level at 63.01 umol/kg, po after 24 hrs relative to control; conditions: in vivo
Rattus norvegicus [5] = species on record: Rattus norvegicus; experiment: Activation of soluble guanylyl cyclase in rat superior mesenteric arteries assessed as reversal of phenylephrine-induced tone at 1 uM by wire myography
How it was run: (§3)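 Denudation confirmed by no relaxation to acetylcholine (10 μM). Tone raised to 75% of maximal with phenylephrine (1−3 μM). Compounds added at 1 μM, without or with ODQ (10 μM), a soluble guanylyl cyclase inhibitor.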

Rattus norvegicus [6] = species on record: Rattus norvegicus; experiment: Activation of soluble guanylyl cyclase in rat superior mesenteric arteries assessed as reversal of phenylephrine-induced tone in presence of ODQ at 1 uM by wire myography; how it was run: as §3
Rattus norvegicus [7] = experiment: Antihyperglycemic activity in streptozotocin-induced diabetic Sprague-Dawley rat assessed as reduction in blood glucose level at 63.01 umol/kg, po after 6 hrs relative to control; format: functional; set-up: scale not given: the % may be the effect or the level left; how it was run: as §2
Mus musculus [8] = experiment: Antihypertensive activity in C57BL/6 mouse assessed as reduction in mean blood pressure at 63.01 umol/kg, po after 1 to 3 hrs; format: functional, organism-based
Mus musculus [9] = experiment: Antihypertensive activity in C57BL/6 mouse assessed as reduction in systolic blood pressure at 63.01 umol/kg, po after 3 hrs (reference value: 118.3 mmHg); format: functional, Artery
Rattus norvegicus [10] = experiment: Antihyperglycemic activity in streptozotocin-induced diabetic Sprague-Dawley rat assessed as reduction in blood glucose level at 63.01 umol/kg, po after 3 hrs relative to control; format: functional; set-up: scale not given: the % may be the effect or the level left; how it was run: as §2
Mus musculus [11] = experiment: Effect on heart rate in C57BL/6 mouse at 63.01 umol/kg, po after 6 hrs (reference value: 439 bpm); format: ADME, organism-based; conditions: in vivo
Mus musculus [12] = experiment: Effect on heart rate in C57BL/6 mouse at 63.01 umol/kg, po after 3 hrs (reference value: 448 bpm); format: ADME, organism-based; conditions: in vivo
[13] = Induction of NO release in PBS buffer in presence of rat serum at pH 7.4 incubated for 3 hrs; set-up: concentration or dose not given beside the values; conditions: pH 7.4, 3 h
[14] = Induction of NO release in PBS buffer in presence of rat serum at pH 7.4 incubated for 6 hrs; set-up: concentration or dose not given beside the values; conditions: pH 7.4, 6 h
How it was run: (§4)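 Compound (2.4 mL of 5.0 × 10−2 mM) incubated at 37 °C in PBS pH 7.4 with 90 μL rat serum, a source of nonspecific esterases, for 1, 3, 6 or 24 h. NO measured as nitrite by Griess reaction and expressed as % released.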

[15] = Induction of NO release in PBS buffer at pH 7.4 incubated for 6 hrs; format: physicochemical; set-up: concentration or dose not given beside the values; conditions: pH 7.4, 6 h; how it was run: as §1
[16] = Induction of NO release in PBS buffer in presence of rat serum at pH 7.4 incubated for 24 hrs; set-up: concentration or dose not given beside the values; conditions: pH 7.4, 24 h; how it was run: as §4
Mus musculus [17] = experiment: Effect on heart rate in C57BL/6 mouse at 63.01 umol/kg, po after 1 hr (reference value: 449 bpm); format: ADME, organism-based; conditions: in vivo
Mus musculus [18] = experiment: Antihypertensive activity in C57BL/6 mouse assessed as reduction in systolic blood pressure at 63.01 umol/kg, po after 6 hrs (reference value: 126.2 mmHg); format: functional, Artery
[19] = Induction of NO release in PBS buffer at pH 7.4 incubated for 1 hr; format: physicochemical; set-up: concentration or dose not given beside the values; conditions: pH 7.4, 1 h; how it was run: as §1
Mus musculus [20] = experiment: Antihypertensive activity in C57BL/6 mouse assessed as reduction in diastolic blood pressure at 63.01 umol/kg, po after 1 to 3 hrs; format: functional, organism-based; conditions: Artery
[21] = Induction of NO release in PBS buffer at pH 7.4 incubated for 4 hrs; format: physicochemical; set-up: concentration or dose not given beside the values; conditions: pH 7.4, 4 h; how it was run: as §1
Mus musculus [22] = experiment: Antihypertensive activity in C57BL/6 mouse assessed as reduction in systolic blood pressure at 63.01 umol/kg, po after 1 hr (reference value: 126.5 mmHg); format: functional, Artery
[23] = Induction of NO release in PBS buffer in presence of rat serum at pH 7.4 incubated for 1 hr; set-up: concentration or dose not given beside the values; conditions: pH 7.4, 1 h; how it was run: as §4
Rattus norvegicus [24] = experiment: Antihyperglycemic activity in streptozotocin-induced diabetic Sprague-Dawley rat assessed as reduction in blood glucose level at 63.01 umol/kg, po after 24 hrs relative to control; format: functional, organism-based; how it was run: as §2
Mus musculus [25] = experiment: Antihypertensive activity in C57BL/6 mouse assessed as reduction in diastolic blood pressure at 63.01 umol/kg, po after 3 hrs; format: functional, organism-based; conditions: Artery

With `CCN(CC)/[N+]([O-])=N\OCOC(=O)[C@@H](Cc1ccccc1)NC(=O)[C@H]1CC[C@H](C(C)C)CC1` the Activity [1] was 61.3%, the Activity (Rattus norvegicus [2]) was “Non-toxic” and the Activity (Rattus norvegicus [3]) was 21.1%. For the same molecule, the Activity (Rattus norvegicus [4]) was “Non-toxic”, the Activity (Rattus norvegicus [5]) was “Active” and the Activity (Rattus norvegicus [6]) was “inactive”. The Activity (Rattus norvegicus [7]) was 34.1%, the Activity (Mus musculus [8]) was “Active” and the Activity (Mus musculus [9]) was 98.1 mmHg. For the same molecule, the Activity (Rattus norvegicus [10]) was 23.5%, the Activity (Mus musculus [11]) was 435 bpm and the Activity (Mus musculus [12]) was 458 bpm. For the same molecule, the Activity [13] was 50.2%, the Activity [14] was 57.2% and the Activity [15] was 58.8%. It also gave an Activity [16] of 72.2%, an Activity (Mus musculus [17]) of 454 bpm and an Activity (Mus musculus [18]) of 134.4 mmHg. The Activity [19] was 4.4%, the Activity (Mus musculus [20]) was “Active” and the Activity [21] was 5.1%. The Activity (Mus musculus [22]) was 113 mmHg and the Activity [23] was 44.9%.
With `COc1ccc(Cl)cc1C(=O)NCCc1ccc(C(=O)OCO/N=[N+](\[O-])N2CCCC2)cc1` the Activity (Rattus norvegicus [24]) was “inactive”, the Activity [1] was 8.9% and the Activity (Rattus norvegicus [2]) was “Non-toxic”. For the same molecule, the Activity (Rattus norvegicus [3]) was 20%, the Activity (Rattus norvegicus [4]) was “Non-toxic” and the Activity (Mus musculus [8]) was “Active”. It also gave an Activity (Rattus norvegicus [10]) of 12.5%, an Activity (Mus musculus [11]) of 435 bpm and an Activity (Mus musculus [12]) of 458 bpm. The Activity [13] was 51.7%, the Activity [14] was 59.2% and the Activity [15] was 7.2%. For the same molecule, the Activity [16] was 60.5%, the Activity (Mus musculus [17]) was 454 bpm and the Activity (Mus musculus [18]) was 103.4 mmHg. The Activity [19] was 5.1%, the Activity (Mus musculus [20]) was “Active” and the Activity [21] was 5.7%. The Activity (Mus musculus [22]) was 90.3 mmHg and the Activity [23] was 37.6%.
In the case of `CCN(CC)/[N+]([O-])=N/OCOC(=O)c1ccc(CCNC(=O)c2cc(Cl)ccc2OC)cc1`, the Activity (Rattus norvegicus [24]) was “inactive”, the Activity [1] was 6.5% and the Activity (Rattus norvegicus [2]) was “Non-toxic”. The Activity (Rattus norvegicus [3]) was 20%, the Activity (Rattus norvegicus [4]) was “Non-toxic” and the Activity (Rattus norvegicus [7]) was “Active”. For the same molecule, the Activity (Mus musculus [8]) was “Active”, the Activity (Rattus norvegicus [10]) was 12.5% and the Activity (Mus musculus [11]) was 435 bpm. For the same molecule, the Activity (Mus musculus [12]) was 458 bpm, the Activity [13] was 55.9% and the Activity [14] was 61.5%. The Activity [15] was 6.1%, the Activity [16] was 63.6% and the Activity (Mus musculus [17]) was 454 bpm. For the same molecule, the Activity (Mus musculus [18]) was 103.4 mmHg, the Activity [19] was 4.2% and the Activity (Mus musculus [20]) was “Active”. It also gave an Activity [21] of 6%, an Activity (Mus musculus [22]) of 96.8 mmHg and an Activity [23] of 54.5%.
In the case of `CC(C)[C@H]1CC[C@H](C(=O)N[C@H](Cc2ccccc2)C(=O)O)CC1` [NATEGLINIDE], the Activity (Rattus norvegicus [3]) was 13.8%, the Activity (Rattus norvegicus [7]) was 30.6% and the Activity (Rattus norvegicus [10]) was 26.4%.
With `COc1ccc(Cl)cc1C(=O)NCCc1ccc(C(=O)OCCO[N+](=O)[O-])cc1` the Activity (Rattus norvegicus [24]) was “inactive”, the Activity [1] was 9.4% and the Activity (Rattus norvegicus [2]) was “Non-toxic”. For the same molecule, the Activity (Rattus norvegicus [3]) was 20%, the Activity (Rattus norvegicus [4]) was “Non-toxic” and the Activity (Rattus norvegicus [7]) was “Active”. The Activity (Mus musculus [8]) was “Active”, the Activity (Rattus norvegicus [10]) was 12.5% and the Activity (Mus musculus [11]) was 435 bpm. It also gave an Activity (Mus musculus [12]) of 458 bpm, an Activity [13] of 2.3% and an Activity [14] of 2.6%. For the same molecule, the Activity [15] was 7.7%, the Activity [16] was 3.8% and the Activity (Mus musculus [17]) was 454 bpm. The Activity (Mus musculus [18]) was 103.4 mmHg, the Activity [19] was 4.1% and the Activity (Mus musculus [20]) was “Active”. The Activity [21] was 7.2%, the Activity (Mus musculus [22]) was 105.8 mmHg and the Activity [23] was 2.1%.
For `CC(C)[C@H]1CC[C@H](C(=O)N[C@H](Cc2ccccc2)C(=O)OCCO[N+](=O)[O-])CC1`, the Activity [1] was 9.2%, the Activity (Rattus norvegicus [2]) was “Non-toxic” and the Activity (Rattus norvegicus [3]) was 8.2%. The Activity (Rattus norvegicus [4]) was “Non-toxic”, the Activity (Rattus norvegicus [5]) was “Active” and the Activity (Rattus norvegicus [6]) was “inactive”. The Activity (Rattus norvegicus [7]) was 20.5%, the Activity (Rattus norvegicus [10]) was 13.4% and the Activity (Mus musculus [11]) was 435 bpm. For the same molecule, the Activity (Mus musculus [12]) was 458 bpm, the Activity [13] was 1.9% and the Activity [14] was 3.9%. The Activity [15] was 7.7%, the Activity [16] was 6.3% and the Activity (Mus musculus [17]) was 454 bpm. For the same molecule, the Activity (Mus musculus [18]) was 103.4 mmHg, the Activity [19] was 6.7% and the Activity [21] was 7.5%. For the same molecule, the Activity (Mus musculus [22]) was 129.9 mmHg and the Activity [23] was 1.3%.
In the case of `CC(C)[C@H]1CC[C@H](C(=O)N[C@H](Cc2ccccc2)C(=O)OCO/N=[N+](/[O-])N2CCCC2)CC1`, the Activity [1] was 59.9%, the Activity (Rattus norvegicus [2]) was 48.7% and the Activity (Mus musculus [25]) was “inactive”. For the same molecule, the Activity (Rattus norvegicus [3]) was 8.1%, the Activity (Rattus norvegicus [7]) was “inactive” and the Activity (Mus musculus [8]) was “Active”. For the same molecule, the Activity (Mus musculus [9]) was 106.2 mmHg, the Activity (Rattus norvegicus [10]) was 22.6% and the Activity (Mus musculus [11]) was 435 bpm. For the same molecule, the Activity (Mus musculus [12]) was 458 bpm, the Activity [13] was 47.2% and the Activity [14] was 50.1%. The Activity [15] was 52.7%, the Activity [16] was 65.3% and the Activity (Mus musculus [17]) was 454 bpm. For the same molecule, the Activity (Mus musculus [18]) was 134.3 mmHg, the Activity [19] was 6.7% and the Activity [21] was 6.8%. For the same molecule, the Activity (Mus musculus [22]) was 108.4 mmHg and the Activity [23] was 40.2%.
In the case of `COc1ccc(Cl)cc1C(=O)NCCc1ccc(C(=O)O)cc1` [MEGLITINIDE], the Activity (Rattus norvegicus [24]) was “inactive”, the Activity (Rattus norvegicus [3]) was 30.5% and the Activity (Rattus norvegicus [7]) was “Active”. The Activity (Rattus norvegicus [10]) was 8.8%.
